Data published in BindingDB's records for doi:10.1021/jm970671g (Signal Pharmaceuticals, 1998).
pIC50: −log10 of the molar value.

Target: T1, Nuclear factor NF-kappa-B p105 subunit (Homo sapiens, UniProt P19838)
T1 sequence (P19838 whole entry): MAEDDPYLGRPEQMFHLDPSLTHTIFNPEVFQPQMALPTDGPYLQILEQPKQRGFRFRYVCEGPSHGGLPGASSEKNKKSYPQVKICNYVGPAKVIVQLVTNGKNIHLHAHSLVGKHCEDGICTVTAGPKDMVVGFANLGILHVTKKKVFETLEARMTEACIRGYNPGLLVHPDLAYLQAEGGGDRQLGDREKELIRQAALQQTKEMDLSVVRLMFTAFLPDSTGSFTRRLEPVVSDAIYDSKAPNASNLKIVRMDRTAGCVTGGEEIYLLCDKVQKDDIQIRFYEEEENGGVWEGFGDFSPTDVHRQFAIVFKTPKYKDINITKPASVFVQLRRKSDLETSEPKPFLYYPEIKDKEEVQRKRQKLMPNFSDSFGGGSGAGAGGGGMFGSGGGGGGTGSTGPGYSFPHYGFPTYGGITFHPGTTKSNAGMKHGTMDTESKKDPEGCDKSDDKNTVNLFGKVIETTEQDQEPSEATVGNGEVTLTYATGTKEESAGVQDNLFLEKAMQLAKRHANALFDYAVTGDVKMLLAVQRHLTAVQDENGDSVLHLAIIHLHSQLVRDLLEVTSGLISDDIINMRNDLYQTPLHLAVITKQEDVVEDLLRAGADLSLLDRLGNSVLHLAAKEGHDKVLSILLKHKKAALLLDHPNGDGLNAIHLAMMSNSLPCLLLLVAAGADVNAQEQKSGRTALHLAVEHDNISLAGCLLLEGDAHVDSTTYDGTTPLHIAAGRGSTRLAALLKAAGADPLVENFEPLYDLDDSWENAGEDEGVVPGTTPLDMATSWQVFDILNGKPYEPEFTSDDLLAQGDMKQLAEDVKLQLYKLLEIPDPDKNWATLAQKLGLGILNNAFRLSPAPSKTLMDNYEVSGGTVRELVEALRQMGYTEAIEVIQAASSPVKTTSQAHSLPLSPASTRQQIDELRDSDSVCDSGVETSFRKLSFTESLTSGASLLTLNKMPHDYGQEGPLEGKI
Assay: In vitro inhibitory activity against human Jurkat T-Cells stably transfected with an Nuclear factor kappa B transcription factor
Summary of the method: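 Jurkat T-cells stably carrying NF-κB site (MHC promoter) on minimal SV-40 promoter driving luciferase, plated 1 × 10^6 cells/mL in 10% Serum-Plus 18 h prior. Compound in 0.2% DMSO/H2O added 0.5 h at 37 °C; induced with PMA 50 ng/mL and PHA 1 μg/mL, 5 h at 37 °C. Lysate luminescence read; IC50 = concentration halving luciferase versus control.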

pIC50	SMILES
< 5.00	Nc1ncc(C(=O)Nc2cc(Cl)cc(Cl)c2)c(C(F)(F)F)n1 [2-Amino-4-trifluoromethyl-pyrimidine-5-carboxylic acid (3,5-dichloro-phenyl)-amide]
< 5.00	O=C(Nc1cc(Cl)cc(Cl)c1)c1cnc(NCc2ccccc2)nc1C(F)(F)F [2-Benzylamino-4-trifluoromethyl-pyrimidine-5-carboxylic acid (3,5-dichloro-phenyl)-amide]
< 5.00	CCCCNc1ncc(C(=O)Nc2cc(Cl)cc(Cl)c2)c(C(F)(F)F)n1 [2-Butylamino-4-trifluoromethyl-pyrimidine-5-carboxylic acid (3,5-dichloro-phenyl)-amide]
6.10	O=C(Nc1cc(Cl)nc(Cl)n1)c1cnc(Cl)nc1C(F)(F)F [2-Chloro-4-trifluoromethyl-pyrimidine-5-carboxylic acid (2,6-dichloro-pyrimidin-4-yl)-amide]
< 5.00	Cc1cccc(C)c1NC(=O)c1cnc(Cl)nc1C(F)(F)F [2-Chloro-4-trifluoromethyl-pyrimidine-5-carboxylic acid (2,6-dimethyl-phenyl)-amide]
6.05	O=C(Nc1cc(Cl)c(Cl)c(Cl)c1)c1cnc(Cl)nc1C(F)(F)F [2-Chloro-4-trifluoromethyl-pyrimidine-5-carboxylic acid (3,4,5-trichloro-phenyl)-amide]
7.30	O=C(Nc1cc(C(F)(F)F)cc(C(F)(F)F)c1)c1cnc(Cl)nc1C(F)(F)F [2-Chloro-4-trifluoromethyl-pyrimidine-5-carboxylic acid (3,5-bis-trifluoromethyl-phenyl)-amide]
6.30	O=C(Nc1cc(Cl)cc(Cl)c1)c1cnc(Cl)nc1C(F)(F)F [2-Chloro-4-trifluoromethyl-pyrimidine-5-carboxylic acid (3,5-dichloro-phenyl)-amide]
5.64	CN(C(=O)c1cnc(Cl)nc1C(F)(F)F)c1cc(Cl)cc(Cl)c1 [2-Chloro-4-trifluoromethyl-pyrimidine-5-carboxylic acid (3,5-dichloro-phenyl)-methyl-amide]
5.92	COc1cc(NC(=O)c2cnc(Cl)nc2C(F)(F)F)cc(OC)c1 [2-Chloro-4-trifluoromethyl-pyrimidine-5-carboxylic acid (3,5-dimethoxy-phenyl)-amide]
< 5.00	CCCCNC(=O)c1cc(NC(=O)c2cnc(Cl)nc2C(F)(F)F)cc(C(F)(F)F)c1 [2-Chloro-4-trifluoromethyl-pyrimidine-5-carboxylic acid (3-butylcarbamoyl-5-trifluoromethyl-phenyl)-amide]
5.30	NC(=O)c1cc(NC(=O)c2cnc(Cl)nc2C(F)(F)F)cc(C(F)(F)F)c1 [2-Chloro-4-trifluoromethyl-pyrimidine-5-carboxylic acid (3-carbamoyl-5-trifluoromethyl-phenyl)-amide]
5.40	Cc1cc(NC(=O)c2cnc(Cl)nc2C(F)(F)F)on1 [2-Chloro-4-trifluoromethyl-pyrimidine-5-carboxylic acid (3-methyl-isoxazol-5-yl)-amide]
6.42	O=C(Nc1ccc(C(F)(F)F)cc1)c1cnc(Cl)nc1C(F)(F)F [2-Chloro-4-trifluoromethyl-pyrimidine-5-carboxylic acid (4-trifluoromethyl-phenyl)-amide]
5.64	Cc1ccc(NC(=O)c2cnc(Cl)nc2C(F)(F)F)s1 [2-Chloro-4-trifluoromethyl-pyrimidine-5-carboxylic acid (5-methyl-thiophen-2-yl)-amide]
5.57	O=C(c1cnc(Cl)nc1C(F)(F)F)N(Cc1ccccc1)c1cc(Cl)cc(Cl)c1 [2-Chloro-4-trifluoromethyl-pyrimidine-5-carboxylic acid benzyl-(3,5-dichloro-phenyl)-amide]

pIC50	SMILES
< 5.00	CCCCNC(=O)c1cnc(Cl)nc1C(F)(F)F [2-Chloro-4-trifluoromethyl-pyrimidine-5-carboxylic acid butylamide]
< 5.00	O=C(Nc1ccccc1)c1cnc(Cl)nc1C(F)(F)F [2-Chloro-4-trifluoromethyl-pyrimidine-5-carboxylic acid phenylamide]
< 5.00	O=C(Nc1cc(Cl)cc(Cl)c1)c1cnc(NC2CCCCC2)nc1C(F)(F)F [2-Cyclohexylamino-4-trifluoromethyl-pyrimidine-5-carboxylic acid (3,5-dichloro-phenyl)-amide]
< 5.00	CN(C)c1ncc(C(=O)Nc2cc(Cl)cc(Cl)c2)c(C(F)(F)F)n1 [2-Dimethylamino-4-trifluoromethyl-pyrimidine-5-carboxylic acid (3,5-dichloro-phenyl)-amide]
< 5.00	O=C(Nc1cc(Cl)cc(Cl)c1)c1cnc(=O)[nH]c1C(F)(F)F [2-Hydroxy-4-trifluoromethyl-pyrimidine-5-carboxylic acid (3,5-dichloro-phenyl)-amide]
< 5.00	COc1ncc(C(=O)Nc2cc(Cl)cc(Cl)c2)c(C(F)(F)F)n1 [2-Methoxy-4-trifluoromethyl-pyrimidine-5-carboxylic acid (3,5-dichloro-phenyl)-amide]
< 5.00	O=C(Nc1cc(Cl)cc(Cl)c1)c1cnc(Nc2ccccc2)nc1C(F)(F)F [2-Phenylamino-4-trifluoromethyl-pyrimidine-5-carboxylic acid (3,5-dichloro-phenyl)-amide]
5.30	O=C(Nc1cc(Cl)cc(Cl)c1)c1cnc(N2CCCCC2)nc1C(F)(F)F [2-Piperidin-1-yl-4-trifluoromethyl-pyrimidine-5-carboxylic acid (3,5-dichloro-phenyl)-amide]
6.77	CCCCOC(=O)c1cc(NC(=O)c2cnc(Cl)nc2C(F)(F)F)cc(C(F)(F)F)c1 [3-[(2-Chloro-4-trifluoromethyl-pyrimidine-5-carbonyl)-amino]-5-trifluoromethyl-benzoic acid butyl ester]
5.74	O=C(OC1CCCCC1)c1cc(NC(=O)c2cnc(Cl)nc2C(F)(F)F)cc(C(F)(F)F)c1 [3-[(2-Chloro-4-trifluoromethyl-pyrimidine-5-carbonyl)-amino]-5-trifluoromethyl-benzoic acid cyclohexyl ester]
5.34	CCOP(=O)(COC(=O)c1cc(NC(=O)c2cnc(Cl)nc2C(F)(F)F)cc(C(F)(F)F)c1)OCC [3-[(2-Chloro-4-trifluoromethyl-pyrimidine-5-carbonyl)-amino]-5-trifluoromethyl-benzoic acid diethoxy-phosphorylmethyl ester]
6.55	CCOC(=O)c1cc(NC(=O)c2cnc(Cl)nc2C(F)(F)F)cc(C(F)(F)F)c1 [3-[(2-Chloro-4-trifluoromethyl-pyrimidine-5-carbonyl)-amino]-5-trifluoromethyl-benzoic acid ethyl ester]
6.21	CCCCCCOC(=O)c1cc(NC(=O)c2cnc(Cl)nc2C(F)(F)F)cc(C(F)(F)F)c1 [3-[(2-Chloro-4-trifluoromethyl-pyrimidine-5-carbonyl)-amino]-5-trifluoromethyl-benzoic acid hexyl ester]
5.74	CCCCCCCCOC(=O)c1cc(NC(=O)c2cnc(Cl)nc2C(F)(F)F)cc(C(F)(F)F)c1 [3-[(2-Chloro-4-trifluoromethyl-pyrimidine-5-carbonyl)-amino]-5-trifluoromethyl-benzoic acid octyl ester]
< 5.00	O=C(Nc1cc(Cl)cc(Cl)c1)c1cncnc1C(F)(F)F [4-Trifluoromethyl-pyrimidine-5-carboxylic acid (3,5-dichloro-phenyl)-amide]
